Columns and labels:
[1] = molecular target: T1, Tubulin (Bos taurus) (UniProt Q6B856+Q862L2+Q862F3); assay: Displacement of [3H]colchicine from bovine brain tubulin at 10 uM after 90 mins by liquid scintillation counting in presence of 10 uM [3H]colchicine
[2] = molecular target: T1, Tubulin (Bos taurus); assay: Displacement of [3H]colchicine from bovine brain tubulin at 40 uM after 90 mins by liquid scintillation counting in presence of 10 uM [3H]colchicine
[3] = molecular target: T1, Tubulin (Bos taurus); assay: Displacement of [3H]colchicine from bovine brain tubulin at 60 uM after 90 mins by liquid scintillation counting in presence of 10 uM [3H]colchicine
[4] = molecular target: T1, Tubulin (Bos taurus); assay: Displacement of [3H]colchicine from bovine brain tubulin at 100 uM after 90 mins by liquid scintillation counting in presence of 10 uM [3H]colchicine
[5] = Inhibition of colony formation in BDF1 mouse bone marrow cells assessed as percentage of colony forming cell at 0.5 uM after 7 days by microscopic analysis relative to control; assay type: functional; parameters: scale not given: the % may be the effect or the level left
Outline: (§1)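 Femoral marrow from female BDF1 mice (8-12 weeks) was dispersed and 1 × 10^5 cells plated in 1.0 ml of 0.3% agar. Medium was McCoy's 5A with supplements, 10^-4 M dithiothreitol, 10% fetal calf and 5% horse serum, plus L-cell CSF. Compound came from a 1 mM stock in Me2SO/EtOH saline, diluted serially 1:10. Incubated 7 days at 37°C under 12% CO2/8% O2; colonies counted microscopically as % of control.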

[6] = Inhibition of colony formation in BDF1 mouse bone marrow cells assessed as percentage of colony forming cell at 5 uM after 7 days by microscopic analysis relative to control; assay type: functional; parameters: scale not given: the % may be the effect or the level left; outline: as §1
[7] = Inhibition of colony formation in BDF1 mouse bone marrow cells assessed as percentage of colony forming cell at 50 uM after 7 days by microscopic analysis relative to control; assay type: functional; parameters: scale not given: the % may be the effect or the level left; outline: as §1
[8] = tested on: P815; assay: Inhibition of colony formation in mouse P815 cells assessed as percentage of colony forming cell at 0.5 uM after 7 days by microscopic analysis relative to control; assay type: functional; parameters: scale not given: the % may be the effect or the level left
Outline: (§2)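 P-815 mastocytoma cells, passaged in vitro, plated at 1 × 10^3 cells in 1.0 ml of 0.3% agar. Medium was McCoy's 5A with supplements, 10^-4 M dithiothreitol, 10% fetal calf and 5% horse serum. Compound came from a 1 mM stock in Me2SO/EtOH saline, diluted serially 1:10. Incubated 7 days at 37°C under 12% CO2/8% O2; colonies counted microscopically as % of control.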

[9] = tested on: P815; assay: Inhibition of colony formation in mouse P815 cells assessed as percentage of colony forming cell at 5 uM after 7 days by microscopic analysis relative to control; assay type: functional; parameters: scale not given: the % may be the effect or the level left; outline: as §2
[10] = tested on: P815; assay: Inhibition of colony formation in mouse P815 cells assessed as percentage of colony forming cell at 50 uM after 7 days by microscopic analysis relative to control; assay type: functional; parameters: scale not given: the % may be the effect or the level left; outline: as §2

| SMILES | Activity [1] | Activity [2] | Activity [3] | Activity [4] | Activity [5] | Activity [6] | Activity [7] | Activity [8] | Activity [9] | Activity [10] |
| --- | --- | --- | --- | --- | --- | --- | --- | --- | --- | --- |
| O=C1OC[C@@H]2[C@@H]1CC=C[C@@H]2c1ccc2c(c1)OCO2 | 17400 cpm | 16700 cpm | 15600 cpm | 16700 cpm | 104% | 135% | 166% | 100% | 61% | 169% |
| O=C1OC[C@H]2CC=CC[C@H]12 | 15500 cpm | 14900 cpm | 15200 cpm | 14700 cpm | 102% | 91% | 106% | 102% | 95% | 112% |
| COc1cc([C@H]2C=CC[C@@H]3COC(=O)[C@H]32)cc(OC)c1OC (relative stereo) | 17000 cpm | 15500 cpm | 14600 cpm | 15200 cpm | 35% | 105% | 75% | 84% | 42% | 9% |
| O=C1OC[C@H]2CC=CC[C@@H]12 | 15800 cpm | 16800 cpm | 15900 cpm | 14100 cpm | 106% | 103% | 114% | 93% | 69% | 111% |
| O=C1OC[C@H]2[C@@H]1CC=C[C@@H]2c1ccccc1 (relative stereo) | 15800 cpm | 14800 cpm | 5380 cpm | 13100 cpm |  |  |  |  |  |  |
| O=C1OC[C@H]2[C@@H]1CC=C[C@@H]2c1ccc2c(c1)OCO2 | 19000 cpm | 16700 cpm | 17000 cpm | 17000 cpm | 103% | 105% | 121% | 71% | 98% | 106% |
